Legend:
Tumor Cell line [1] = test: GI50 was given In vitro as +50% percent growth (PG), measured as concentration of compound required to inhibit disease oriented human tumor cell line panels; Value ranges from 0.62-2.95; type: functional
Summary of the method: (§1)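 Human tumour cell line panel; percent growth plotted against log drug concentration to give dose-response curves. GI50 is the concentration giving PG +50%, and TGI the concentration giving PG 0%. Values are mean inhibitory concentrations over the entire panel. PG values at either limit (> or <) are included in the mean.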

Tumor Cell line [2] = test: LC50 was given In vitro as -50% percent growth (PG), measured as concentration of compound required to inhibit disease oriented human tumor cell line panels; Value ranges from 12.30->100; type: functional; settings: read-out: LC50 (the source's name)
Summary of the method: (§2)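 Human tumor cell line panel tested in vitro. Percent growth (PG) plotted against log drug concentration to give dose-response curves. LC50 is the concentration where PG equals -50%; GI50 and TGI are taken at +50% and 0%. Values are means across the full panel, with values beyond the tested limits (> or <) included in the mean.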

Tumor Cell line [3] = test: TGI was measured In vitro as the ratio of the mean activity for all non-CNS tumor cell lines over the mean activity of the CNS tumor subpanel (eight cell lines); type: functional, Homo sapiens
Summary of the method: (§3)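 Ratio of the mean activity (μM) over all non-CNS tumour cell lines (ca. 40-50 lines) to the mean activity (μM) of the CNS subpanel (eight lines). Activity was taken from PG vs log concentration curves: GI50 at PG +50%, TGI at PG 0%.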

Tumor Cell line [4] = test: GI50 was measured In vitro as the ratio of the mean activity for all non-CNS tumor cell lines over the mean activity of the CNS tumor subpanel (eight cell lines); type: functional, Homo sapiens; summary of the method: as §3
Tumor Cell line [5] = test: LC50 was given in vitro as -50% percent growth (PG), measured as concentration of compound required to inhibit disease oriented human tumor cell line panels; Value ranges from 5.75->100; type: functional; settings: read-out: LC50 (the source's name); summary of the method: as §2
Tumor Cell line [6] = test: GI50 was given in vitro as +50% percent growth (PG), measured as concentration of compound required to inhibit disease oriented human tumor cell line panels; Value ranges from 1.55-16.6; type: functional; summary of the method: as §1
Tumor Cell line [7] = test: TGI was given in vitro as 0% percent growth (PG), measured as concentration of compound required to inhibit disease oriented human tumor cell line panels; Value ranges from 2.75-41.69; type: functional; summary of the method: as §1
[8] = TGI was measured in vitro as the ratio of the mean activity for all non-CNS tumor cell lines over the mean activity of the CNS tumor subpanel (eight cell lines); type: functional; summary of the method: as §3
[9] = GI50 was measured in vitro as the ratio of the mean activity for all non-CNS tumor cell lines over the mean activity of the CNS tumor subpanel (eight cell lines); type: functional; summary of the method: as §3
[10] = LC50 was measured in vitro as the ratio of the mean activity for all non-CNS tumor cell lines over the mean activity of the CNS tumor subpanel (eight cell lines); type: functional
Summary of the method: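 Same PG dose-response panel. LC50 (μM) is averaged separately over the non-CNS lines (ca. 40-50 lines) and the CNS subpanel (eight lines). The ratio is the non-CNS mean divided by the CNS mean.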

Tumor Cell line [11] = test: GI50 was given In vitro as +50% percent growth (PG), measured as concentration of compound required to inhibit disease oriented human tumor cell line panels; Value ranges from 0.02->100; type: functional; summary of the method: as §1
Tumor Cell line [12] = test: LC50 was given In vitro as -50% percent growth (PG), measured as concentration of compound required to inhibit disease oriented human tumor cell line panels; Value ranges from 1.20->100; type: functional; settings: read-out: LC50 (the source's name)
Tumor Cell line [13] = test: TGI was given In vitro as 0% percent growth (PG), measured as concentration of compound required to inhibit disease oriented human tumor cell line panels; Value ranges from 0.30->100; type: functional
Tumor Cell line [14] = test: GI50 was given In vitro as +50% percent growth (PG), measured as concentration of compound required to inhibit disease oriented human tumor cell line panels; Value ranges from 0.22-52.48; type: functional; summary of the method: as §1
Tumor Cell line [15] = test: LC50 was given In vitro as -50% percent growth (PG), measured as concentration of compound required to inhibit disease oriented human tumor cell line panels; type: functional; settings: read-out: LC50 (the source's name); summary of the method: as §2
Tumor Cell line [16] = test: TGI was given In vitro as 0% percent growth (PG), measured as concentration of compound required to inhibit disease oriented human tumor cell line panels; Value ranges from 0.06->100; type: functional
Tumor Cell line [17] = test: GI50 was given In vitro as +50% percent growth (PG), measured as concentration of compound required to inhibit disease oriented human tumor cell line panels;Value ranges from 0.06->100; type: functional
Tumor Cell line [18] = test: LC50 was given In vitro as -50% percent growth (PG), measured as concentration of compound required to inhibit disease oriented human tumor cell line panels; Value ranges from 5.25->100; type: functional; settings: read-out: LC50 (the source's name); summary of the method: as §2
Tumor Cell line [19] = test: GI50 was given In vitro as +50% percent growth (PG), measured as concentration of compound required to inhibit disease oriented human tumor cell line panels; Value ranges from 0.32-2; type: functional; summary of the method: as §1
Tumor Cell line [20] = test: TGI was given In vitro as 0% percent growth (PG), measured as concentration of compound required to inhibit disease oriented human tumor cell line panels; type: functional; summary of the method: as §1
Tumor Cell line [21] = test: GI50 was given In vitro as +50% percent growth (PG), measured as concentration of compound required to inhibit disease oriented human tumor cell line panels; type: functional; summary of the method: as §1
Tumor Cell line [22] = test: LC50 was given In vitro as -50% percent growth (PG), measured as concentration of compound required to inhibit disease oriented human tumor cell line panels; Value ranges from 67.61->100; type: functional; settings: read-out: LC50 (the source's name); summary of the method: as §2
Tumor Cell line [23] = test: GI50 was given In vitro as +50% percent growth (PG), measured as concentration of compound required to inhibit disease oriented human tumor cell line panels; Value ranges from 0.23-29.5; type: functional; summary of the method: as §1
Tumor Cell line [24] = test: GI50 was given In vitro as +50% percent growth (PG), measured as concentration of compound required to inhibit disease oriented human tumor cell line panels; Value ranges from 0.19->100; type: functional
Tumor Cell line [25] = test: LC50 was given In vitro as -50% percent growth (PG), measured as concentration of compound required to inhibit disease oriented human tumor cell line panels; Value ranges from 5.6->100; type: functional; settings: read-out: LC50 (the source's name)
Tumor Cell line [26] = test: TGI was given In vitro as 0% percent growth (PG), measured as concentration of compound required to inhibit disease oriented human tumor cell line panels; Value ranges from 0.65->100; type: functional

Compound Cc1c2cc[n+](C)cc2c(C)c2c1[nH]c1ccc(OCC(F)(F)F)cc12.[I-] has a GI50 (Tumor Cell line [1]) of 1.58 µM, a CC50 (Tumor Cell line [2]) of over 79.4 µM and a TGI ratio (Tumor Cell line [3]) of 9.11. The GI50 ratio (Tumor Cell line [4]) was 6.26.
With Cc1c2ccncc2c(C)c2c1[nH]c1ccc(Oc3ccccc3)cc12 the CC50 (Tumor Cell line [5]) was over 19.5 µM, the GI50 (Tumor Cell line [6]) was 2.63 µM and the TGI (Tumor Cell line [7]) was 6.03 µM. For the same compound, the TGI ratio [8] was 0.81, the GI50 ratio [9] was 0.82 and the LC50 ratio [10] was 0.88 µM.
With CC(=O)[O-].COc1ccc2[nH]c3c(C)c4cc[n+](C)cc4c(C)c3c2c1 the GI50 (Tumor Cell line [11]) was over 1.86 µM, the CC50 (Tumor Cell line [12]) was over 49 µM and the TGI (Tumor Cell line [13]) was over 14.8 µM. It also gave a TGI ratio (Tumor Cell line [3]) of 33.9 and a GI50 ratio (Tumor Cell line [4]) of 16.7.
Compound CC(=O)[O-].Cc1c2cc[n+](C)cc2c(C)c2c1[nH]c1ccc(OCC(F)(F)F)cc12 has a GI50 (Tumor Cell line [14]) of 3.47 µM, a CC50 (Tumor Cell line [15]) of over 100 µM and a TGI ratio (Tumor Cell line [3]) of 13.7. For the same compound, the GI50 ratio (Tumor Cell line [4]) was 12.9.
Cc1c2cc[n+](C)cc2c(C)c2c1[nH]c1ccc(OC(C)C)cc12.[I-] gave a TGI (Tumor Cell line [16]) of over 13.2 µM, a GI50 (Tumor Cell line [17]) of over 1.62 µM and a CC50 (Tumor Cell line [18]) of over 58.9 µM. For the same compound, the TGI ratio (Tumor Cell line [3]) was 6.49 and the GI50 ratio (Tumor Cell line [4]) was 8.35.
Cc1c2ccncc2c(C)c2c1[nH]c1ccc(OC(C)C)cc12 gave a CC50 (Tumor Cell line [18]) of over 6.61 µM, a GI50 (Tumor Cell line [19]) of 1.32 µM and a TGI ratio (Tumor Cell line [3]) of 0.9. For the same compound, the GI50 ratio (Tumor Cell line [4]) was 0.78.
Work on CC(=O)[O-].Cc1c2cc[n+](C)cc2c(C)c2c1[nH]c1ccc(OC(C)(C)C)cc12 yielded a TGI (Tumor Cell line [20]) of over 100 µM, a CC50 (Tumor Cell line [15]) of over 100 µM and a TGI ratio (Tumor Cell line [3]) of 1. The GI50 ratio (Tumor Cell line [4]) was 1 and the GI50 (Tumor Cell line [21]) was over 100 µM.
For CC(=O)[O-].Cc1c2cc[n+](C)cc2c(C)c2c1[nH]c1ccc(Oc3ccccc3)cc12, the CC50 (Tumor Cell line [22]) was over 97.7 µM, the GI50 (Tumor Cell line [23]) was 1.82 µM and the TGI ratio (Tumor Cell line [3]) was 3.06. It also gave a GI50 ratio (Tumor Cell line [4]) of 3.48.
CC(=O)[O-].CCOc1ccc2[nH]c3c(C)c4cc[n+](C)cc4c(C)c3c2c1 showed a GI50 (Tumor Cell line [24]) of over 2.34 µM, a CC50 (Tumor Cell line [25]) of over 74.1 µM and a TGI (Tumor Cell line [26]) of over 19.5 µM. The TGI ratio (Tumor Cell line [3]) was 7.08 and the GI50 ratio (Tumor Cell line [4]) was 5.92.
